Test results published in ChEMBL document CHEMBL3580605, “Melampodium leucanthum, a source of cytotoxic sesquiterpenes with antimitotic activities” (J Nat Prod, 2015).
Active and inactive are the calls of the source. The rule behind the calls is not given here.

How the values were obtained:
HeLa [1] = experiment: Growth inhibition of human HeLa cells by sulforhodamine B assay; assay type: functional, cell-based
Procedure, shortened: (§1)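 SRB assay. DU 145 cells were grown in IMEM with 10% FBS and gentamicin, PC-3 in RPMI 1640 with 10% FBS and gentamicin, and HeLa in BME with 10% FBS and gentamicin. Cytotoxicity was read as a fall in cell density below the density at the time of drug addition. Each concentration was tested in triplicate, n = 2–9 independent experiments. IC50 is the concentration giving 50% inhibition of proliferation versus vehicle control, interpolated from a 4-parameter nonlinear regression; mean ± SE.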

HeLa [2] = experiment: Induction of apoptosis in human HeLa cells assessed as increase in PARP cleavage at 10 uM after 24 hrs by immunoblotting method; assay type: functional, cell-based
Procedure, shortened: (§2)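 HeLa and DU 145 cells were given vehicle, BI2536 (100 nM) or test compounds (10 µM) for 24 h. Lysed with protease inhibitors; equal protein run on SDS-PAGE, transferred to PVDF, and probed for cleaved PARP (1:1000) with actin as loading control; ECL detection.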

DU-145 [3] = experiment: Induction of apoptosis in human DU145 cells assessed as increase in PARP cleavage at 10 uM after 24 hrs by immunoblotting method; assay type: functional, cell-based; procedure, shortened: as §2
PC-3 [4] = experiment: Induction of monopolar mitotic spindles in human PC3 cells at 25 uM incubated for 18 hrs by indirect immunofluorescence microscopy; assay type: functional, cell-based
Procedure, shortened: (§3)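 Cells adhered overnight on glass coverslips, then were treated for 18 h. They were fixed in cold methanol (4 °C, 5 min) and blocked with 10% bovine calf serum for 20 min. Stained with monoclonal anti-β-tubulin (1:400, 2 h, 37 °C), then FITC anti-mouse IgG (1:200, 1 h, 37 °C), and 0.1 µg/mL DAPI. Spindles scored by indirect immunofluorescence; BI2536 at 100 nM served as positive control.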

SK-OV-3 [5] = experiment: Resistance index, ratio of IC50 for human SKOV3-MDR1-M6/6 cells to IC50 for human SKOV3 cells; assay type: functional
Procedure, shortened: (§4)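 Isogenic ovarian pair: parental SK-OV-3 and its Pgp-expressing single-cell clone SK-OV-3/MDR-1-M6/6, tested by SRB assay. IC50 is interpolated from a 4-parameter nonlinear regression against vehicle control. Rr = IC50 in M6/6 divided by IC50 in SK-OV-3.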

[6] = target: Serine/threonine-protein kinase PLK1 (Homo sapiens) (UniProt P53350); experiment: Inhibition of PLK1 Thr210 phosphorylation in human HeLa cells at 10 uM by immunoblotting method; assay type: cell-based
Sequence of Serine/threonine-protein kinase PLK1 (Homo sapiens) (P53350 whole entry): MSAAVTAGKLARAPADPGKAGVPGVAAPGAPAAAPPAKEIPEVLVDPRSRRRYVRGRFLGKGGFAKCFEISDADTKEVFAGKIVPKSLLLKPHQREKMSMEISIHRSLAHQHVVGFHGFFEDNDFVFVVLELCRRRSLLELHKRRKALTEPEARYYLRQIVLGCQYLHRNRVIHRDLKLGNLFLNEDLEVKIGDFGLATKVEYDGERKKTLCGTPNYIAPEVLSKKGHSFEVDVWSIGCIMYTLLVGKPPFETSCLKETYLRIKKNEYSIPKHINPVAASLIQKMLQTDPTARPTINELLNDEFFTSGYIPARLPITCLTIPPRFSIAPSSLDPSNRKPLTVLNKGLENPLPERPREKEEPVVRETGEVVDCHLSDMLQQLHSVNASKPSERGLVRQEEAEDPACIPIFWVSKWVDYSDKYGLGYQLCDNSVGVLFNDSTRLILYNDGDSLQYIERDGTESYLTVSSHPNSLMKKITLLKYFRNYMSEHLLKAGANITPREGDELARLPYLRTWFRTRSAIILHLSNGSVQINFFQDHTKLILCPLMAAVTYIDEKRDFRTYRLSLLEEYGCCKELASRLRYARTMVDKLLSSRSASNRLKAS
Procedure, shortened: (§5)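 HeLa and DU 145 cells were given vehicle, 100 nM BI 2536 or 10 µM test compounds. Lysed and immunoblotted for total PLK1 and phospho-Thr210-PLK1.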

[7] = target: Serine/threonine-protein kinase PLK1 (Homo sapiens) (UniProt P53350); experiment: Inhibition of PLK1 Thr210 phosphorylation in human DU145 cells at 10 uM by immunoblotting method; assay type: cell-based; details: DU-145; procedure, shortened: as §5
DU-145 [8] = experiment: Growth inhibition of human DU145 cells by sulforhodamine B assay; assay type: functional, cell-based; procedure, shortened: as §1
HeLa [9] = experiment: Induction of monopolar mitotic spindles in human HeLa cells at 25 uM incubated for 18 hrs by indirect immunofluorescence microscopy; assay type: functional, cell-based; procedure, shortened: as §3
SK-OV-3 [10] = experiment: Growth inhibition of human SKOV3-MDR1-M6/6 cells by sulforhodamine B assay; assay type: functional, cell-based; procedure, shortened: as §4
DU-145 [11] = experiment: Inhibition of PLK1 protein accumulation in human DU145 cells at 10 uM by immunoblotting method; assay type: functional, cell-based; procedure, shortened: as §5
HeLa [12] = experiment: Inhibition of PLK1 protein accumulation in human HeLa cells at 10 uM by immunoblotting method; assay type: functional, cell-based; procedure, shortened: as §5
HeLa [13] = experiment: Induction of aberrant bipolar mitotic spindles in human HeLa cells at 25 uM incubated for 18 hrs by indirect immunofluorescence microscopy; assay type: functional, cell-based; procedure, shortened: as §3
DU-145 [14] = experiment: Inhibition of colony formation of human DU145 cells incubated for 4 hrs followed by drug wash-out and measured after 14 days post drug wash-out by crystal violet staining based clonogenic assay; assay type: functional, cell-based
Procedure, shortened: (§6)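 300 DU 145 cells were allowed to adhere, then exposed to vehicle (0.5% DMSO final) or compound for 4 h. Washed with DPBS and regrown in fresh medium. Fixed and stained with 0.5% crystal violet in 10% methanol; colonies counted. Legend states 9 days, methods 14 days. One-way ANOVA with Dunnett's post-hoc test; n = 2–9 experiments.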

DU-145 [15] = experiment: Inhibition of colony formation of human DU145 cells at 5 to 20 uM incubated for 4 hrs followed by drug wash-out and measured after 9 days post drug wash-out by crystal violet staining based clonogenic assay; assay type: functional, cell-based; procedure, shortened: as §6
A10 = experiment: Growth inhibition of rat A10 cells by sulforhodamine B assay; assay type: cell-based
Tubulin (Sus scrofa) [16] = target: T1, Tubulin (Sus scrofa) (UniProt P02554+P02550); experiment: Inhibition of porcine tubulin polymerization at 10 uM incubated for 1 hr by turbidimetry; assay type: protein assay
T1 sequence (P02550 whole entry, looked up): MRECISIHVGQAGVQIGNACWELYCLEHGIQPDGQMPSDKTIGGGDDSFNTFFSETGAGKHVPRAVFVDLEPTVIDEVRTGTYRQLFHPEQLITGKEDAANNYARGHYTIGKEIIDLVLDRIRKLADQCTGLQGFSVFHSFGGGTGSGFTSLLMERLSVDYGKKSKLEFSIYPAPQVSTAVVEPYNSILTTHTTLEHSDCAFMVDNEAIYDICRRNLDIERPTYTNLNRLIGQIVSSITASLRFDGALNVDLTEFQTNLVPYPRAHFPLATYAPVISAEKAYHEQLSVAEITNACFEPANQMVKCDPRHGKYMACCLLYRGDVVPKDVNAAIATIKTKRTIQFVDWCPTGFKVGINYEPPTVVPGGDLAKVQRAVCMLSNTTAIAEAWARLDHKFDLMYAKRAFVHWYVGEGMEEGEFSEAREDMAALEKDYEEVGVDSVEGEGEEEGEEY
T1 sequence (P02554 whole entry, looked up): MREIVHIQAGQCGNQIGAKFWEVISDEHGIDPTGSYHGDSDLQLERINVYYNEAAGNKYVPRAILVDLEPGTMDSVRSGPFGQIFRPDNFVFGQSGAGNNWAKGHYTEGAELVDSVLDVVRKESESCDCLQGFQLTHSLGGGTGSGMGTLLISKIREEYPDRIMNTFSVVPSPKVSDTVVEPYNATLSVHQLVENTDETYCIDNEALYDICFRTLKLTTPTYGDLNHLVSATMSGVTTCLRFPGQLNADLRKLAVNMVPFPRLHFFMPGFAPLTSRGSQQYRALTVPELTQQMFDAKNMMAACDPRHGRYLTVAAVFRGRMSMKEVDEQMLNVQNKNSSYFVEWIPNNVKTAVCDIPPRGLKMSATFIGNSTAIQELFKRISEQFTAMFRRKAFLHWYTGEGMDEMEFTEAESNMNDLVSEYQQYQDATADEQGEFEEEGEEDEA

PC-3 [17] = experiment: Induction of aberrant bipolar mitotic spindles in human PC3 cells at 25 uM incubated for 18 hrs by indirect immunofluorescence microscopy; assay type: functional, cell-based; procedure, shortened: as §3
PC-3 [18] = experiment: Growth inhibition of human PC3 cells by sulforhodamine B assay; assay type: functional, cell-based; procedure, shortened: as §1
SK-OV-3 [19] = experiment: Growth inhibition of human SKOV3 cells by sulforhodamine B assay; assay type: functional, cell-based; procedure, shortened: as §4
HeLa [20] = experiment: Inhibition of PLK1 protein accumulation in human HeLa cells at 100 nM by immunoblotting method; assay type: functional, cell-based; procedure, shortened: as §5
DU-145 [21] = experiment: Inhibition of PLK1 protein accumulation in human DU145 cells at 100 nM by immunoblotting method; assay type: functional, cell-based; procedure, shortened: as §5
HeLa [22] = experiment: Induction of monopolar mitotic spindles in human HeLa cells at 100 nM incubated for 18 hrs by indirect immunofluorescence microscopy; assay type: functional, cell-based; procedure, shortened: as §3
DU-145 [23] = experiment: Induction of apoptosis in human DU145 cells assessed as increase in PARP cleavage at 100 nM after 24 hrs by immunoblotting method; assay type: functional, cell-based; procedure, shortened: as §2
HeLa [24] = experiment: Induction of apoptosis in human HeLa cells assessed as increase in PARP cleavage at 100 nM after 24 hrs by immunoblotting method; assay type: functional, cell-based; procedure, shortened: as §2
PC-3 [25] = experiment: Induction of monopolar mitotic spindles in human PC3 cells at 100 nM incubated for 18 hrs by indirect immunofluorescence microscopy; assay type: functional, cell-based; procedure, shortened: as §3
DU-145 [26] = experiment: Selectivity index, ratio of IC50 for human PC3 cells to IC50 for human DU145 cells; assay type: functional
Procedure, shortened: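 Ratio of SRB IC50 values from PC-3 and DU 145 prostate cells, each measured by 4-parameter nonlinear regression of triplicate concentration-response data.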

HeLa [27] = experiment: Induction of monopolar mitotic spindles in human HeLa cells at 7.5 uM incubated for 18 hrs by indirect immunofluorescence microscopy; assay type: functional, cell-based; procedure, shortened: as §3
HeLa [28] = experiment: Induction of aberrant bipolar mitotic spindles in human HeLa cells at 7.5 uM incubated for 18 hrs by indirect immunofluorescence microscopy; assay type: functional, cell-based; procedure, shortened: as §3
PC-3 [29] = experiment: Induction of monopolar mitotic spindles in human PC3 cells at 7.5 uM incubated for 18 hrs by indirect immunofluorescence microscopy; assay type: functional, cell-based; procedure, shortened: as §3
PC-3 [30] = experiment: Induction of aberrant bipolar mitotic spindles in human PC3 cells at 7.5 uM incubated for 18 hrs by indirect immunofluorescence microscopy; assay type: functional, cell-based; procedure, shortened: as §3
PC-3 [31] = experiment: Induction of monopolar mitotic spindles in human PC3 cells at 10 uM incubated for 18 hrs by indirect immunofluorescence microscopy; assay type: functional, cell-based; procedure, shortened: as §3
Tubulin (Sus scrofa) [32] = target: T1, Tubulin (Sus scrofa); experiment: Inhibition of porcine tubulin polymerization at 10 to 100 uM incubated for 1 hr by turbidimetry; assay type: protein assay
HeLa [33] = experiment: Induction of aberrant bipolar mitotic spindles in human HeLa cells at 10 uM incubated for 18 hrs by indirect immunofluorescence microscopy; assay type: functional, cell-based; procedure, shortened: as §3
PC-3 [34] = experiment: Induction of aberrant bipolar mitotic spindles in human PC3 cells at 10 uM incubated for 18 hrs by indirect immunofluorescence microscopy; assay type: functional, cell-based; procedure, shortened: as §3
HeLa [35] = experiment: Induction of monopolar mitotic spindles in human HeLa cells at 10 uM incubated for 18 hrs by indirect immunofluorescence microscopy; assay type: functional, cell-based; procedure, shortened: as §3
PC-3 [36] = experiment: Induction of cell cycle arrest in human PC3 cells at 1.5 uM to 5 uM incubated for 18 hrs by flow cytometry method; assay type: functional, cell-based
Procedure, shortened: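 PC-3 cells were treated with vehicle (DMSO) or compound for 18 h. Stained with Krishan's reagent (propidium iodide), and DNA content read by flow cytometry for cell cycle distribution.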

| SMILES | IC50 (HeLa [1]) [nM] | Activity (HeLa [2]) | Activity (DU-145 [3]) | Ratio IC50 (SK-OV-3 [5]) | inhibition [6] | inhibition [7] | IC50 (DU-145 [8]) [nM] | IC50 (SK-OV-3 [10]) [nM] | inhibition (DU-145 [11]) | inhibition (HeLa [12]) | inhibition (DU-145 [14]) | IC50 (A10) [nM] | inhibition (Tubulin (Sus scrofa) [16]) | IC50 (PC-3 [18]) [nM] | IC50 (SK-OV-3 [19]) [nM] | also measured |
| --- | --- | --- | --- | --- | --- | --- | --- | --- | --- | --- | --- | --- | --- | --- | --- | --- |
| C=C1C(=O)O[C@H]2[C@H]1[C@H](OC(=O)[C@@]1(C)O[C@H]1C)[C@H](OC(C)=O)/C(C(=O)OC)=C\C[C@@H](O)[C@]1(C)O[C@H]21 | 3800 | Active | Active | 2.6 | inactive | inactive | 5900 | 4400 | inactive | inactive | Dose-dependent effect | 3000 | Active | 8700 | 1700 | Activity (PC-3 [4]): Active; Activity (HeLa [9]): Active; Activity (HeLa [13]): Active; inhibition (DU-145 [15]): Active; Activity (PC-3 [17]): Active |
| CC[C@@H]1C(=O)N(C)c2cnc(Nc3ccc(C(=O)NC4CCN(C)CC4)cc3OC)nc2N1C1CCCC1 | – | – | – | – | – | – | – | – | – | – | – | – | – | – | – | inhibition (HeLa [20]): Active; inhibition (DU-145 [21]): Active; Activity (HeLa [22]): Active; Activity (DU-145 [23]): Active; Activity (HeLa [24]): Active; Activity (PC-3 [25]): Active |
| C=C1C(=O)O[C@H]2[C@H]1[C@H](OC(=O)[C@@]1(C)O[C@H]1C)[C@@H](OC(C)=O)[C@@]1(C(=O)OC)C=CC=C(C)[C@H]21 | – | – | – | – | – | – | 180 | – | – | – | – | – | – | 670 | – | Ratio IC50 (DU-145 [26]): 3.7 |
| CC(=O)O[C@H]1C(=O)[C@@]2(C)[C@H]([C@H](OC(=O)c3ccccc3)[C@]3(O)C[C@H](OC(=O)[C@H](O)[C@@H](NC(=O)c4ccccc4)c4ccccc4)C(C)=C1C3(C)C)[C@]1(OC(C)=O)CO[C@@H]1C[C@@H]2O [PACLITAXEL] | 3.5 | – | – | 162.9 | – | – | 4 | 1010 | – | – | – | – | – | 40 | 6.2 | – |
| C=C1C(=O)O[C@H]2[C@H]1[C@H](OC(=O)[C@@]1(C)O[C@H]1C)[C@H](OC(C)=O)/C(C(=O)OC)=C\[C@H]1O[C@H]1[C@]1(C)O[C@H]21 | 1900 | Active | Active | 2.4 | inactive | inactive | 2600 | 2000 | inactive | inactive | Dose-dependent effect | 1100 | Active | 3100 | 820 | Activity (HeLa [27]): Active; Activity (HeLa [28]): Active; Activity (PC-3 [29]): Active; Activity (PC-3 [30]): Active |
| C=C1C(=O)O[C@H]2[C@H]1[C@H](OC(=O)[C@@]1(C)O[C@H]1C)[C@H](OC(C)=O)/C(C(=O)OC)=C\C=C/[C@]1(C)O[C@H]21 | 1700 | Active | Active | 2.5 | inactive | inactive | 1800 | 1400 | inactive | inactive | Dose-dependent effect | 1700 | – | 1700 | 570 | Activity (PC-3 [31]): Active; inhibition (Tubulin (Sus scrofa) [32]): Active; Activity (HeLa [33]): Active; Activity (PC-3 [34]): Active; Activity (HeLa [35]): Active; Activity (PC-3 [36]): inactive |
